Source: ChEMBL document CHEMBL3259704, “Second generation steroidal 4-aminoquinolines are potent, dual-target inhibitors of the botulinum neurotoxin serotype A metalloprotease and P. falciparum malaria” (J Med Chem, 2014)

Key:
[1] = molecular target: Botulinum neurotoxin type A (Clostridium botulinum) (UniProt P0DPI0); test: Inhibition of Clostridium botulinum recombinant BoNT/A light chain using N-terminal acetylated, C-terminal aminated SNAP-25 (187-203) as substrate at 20 uM by reverse-phase HPLC analysis
Procedure, shortened: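 Recombinant BoNT/A LC with SNAP-25 187–203 peptide substrate in 40 mM HEPES–0.05% Tween, pH 7.3, with 0.5 mg/mL BSA and 50 μM excess Zn, at 37 °C. Quenched with TFA; reverse-phase HPLC product/substrate peak areas give percent inhibition, run in duplicate.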

Plasmodium falciparum [2] = test: Antimalarial activity against CQ, MFQ-susceptible Plasmodium falciparum D6 clone Sierra 1/UNC isolate assessed as inhibition of parasite proliferation by MSF assay; type: functional, organism-based
Procedure, shortened: (§1)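 SYBR Green I fluorescence (MSF) microtiter drug-sensitivity assay: malarial DNA content is the measure of in vitro parasite proliferation. Resistance index is the IC90 ratio of the resistant strain to D6.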

[3] = Selectivity index, ratio of IC50 for human HepG2 cells to IC50 for CQ-resistant, MFQ-susceptible Plasmodium falciparum W2 clone Indochina 1 isolate; type: toxicity, cell-based; details: read-out: Ratio IC50
Plasmodium falciparum [4] = test: Resistance index, ratio of IC90 for CQ-resistant, MFQ-susceptible Plasmodium falciparum W2 clone Indochina 1 isolate to IC90 for CQ, MFQ-susceptible Plasmodium falciparum D6 clone Sierra 1/UNC isolate; type: functional; procedure, shortened: as §1
Plasmodium falciparum [5] = test: Resistance index, ratio of IC90 for CQ, MFQ-resistant Plasmodium falciparum TM91C235 clone Southeast asian isolate to IC90 for CQ, MFQ-susceptible Plasmodium falciparum D6 clone Sierra 1/UNC isolate; type: functional; procedure, shortened: as §1
Plasmodium falciparum [6] = test: Antimalarial activity against CQ-resistant, MFQ-susceptible Plasmodium falciparum W2 clone Indochina 1 isolate assessed as inhibition of parasite proliferation by MSF assay; type: functional, organism-based; procedure, shortened: as §1
Plasmodium falciparum [7] = test: Antimalarial activity against CQ, MFQ-resistant Plasmodium falciparum TM91C235 clone Southeast asian isolate assessed as inhibition of parasite proliferation by MSF assay; type: functional, organism-based; procedure, shortened: as §1
[8] = Selectivity index, ratio of IC50 for human HepG2 cells to IC50 for CQ, MFQ-resistant Plasmodium falciparum TM91C235 clone Southeast asian isolate; type: toxicity, cell-based; details: read-out: Ratio IC50
HepG2 = test: Cytotoxicity against human HepG2 cells assessed as cell viability after 48 hrs by MTT assay; type: cell-based; details: HepG2, 48 h
[9] = Half life in mouse liver microsomes; type: ADME; details: liver microsomes
[10] = Selectivity index, ratio of IC50 for human HepG2 cells to IC50 for CQ, MFQ-susceptible Plasmodium falciparum D6 clone Sierra 1/UNC isolate; type: toxicity, cell-based; details: read-out: Ratio IC50
[11] = molecular target: Botulinum neurotoxin type A (Clostridium botulinum, UniProt P0DPI0); test: Inhibition of Clostridium botulinum recombinant BoNT/A light chain using N-terminal acetylated, C-terminal aminated SNAP-25 (187-203) as substrate by reverse-phase HPLC analysis
Procedure, shortened: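 Same HPLC LC cleavage assay (pH 7.3 HEPES/Tween, BSA, excess Zn, 37 °C). […] Ki comes from velocity versus substrate at several inhibitor levels, globally fit to a competitive model.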

Liver microsome = test: Half life in human liver microsomes; type: ADME; details: microsomes
PBMC = test: Cytotoxicity against human PBMC assessed as inhibition of cell survival after 72 hrs; type: cell-based
Procedure, shortened: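 PBMC from heparinized healthy-donor blood (Histopaque) in RPMI-1640 with 10% FCS and PHA stimulation, 200 000 cells/well, with compounds in DMSO, 72 h at 37 °C, 6% CO2.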

Chain of Botulinum neurotoxin type A (Clostridium botulinum) (P0DPI0 2-448 limits assumed): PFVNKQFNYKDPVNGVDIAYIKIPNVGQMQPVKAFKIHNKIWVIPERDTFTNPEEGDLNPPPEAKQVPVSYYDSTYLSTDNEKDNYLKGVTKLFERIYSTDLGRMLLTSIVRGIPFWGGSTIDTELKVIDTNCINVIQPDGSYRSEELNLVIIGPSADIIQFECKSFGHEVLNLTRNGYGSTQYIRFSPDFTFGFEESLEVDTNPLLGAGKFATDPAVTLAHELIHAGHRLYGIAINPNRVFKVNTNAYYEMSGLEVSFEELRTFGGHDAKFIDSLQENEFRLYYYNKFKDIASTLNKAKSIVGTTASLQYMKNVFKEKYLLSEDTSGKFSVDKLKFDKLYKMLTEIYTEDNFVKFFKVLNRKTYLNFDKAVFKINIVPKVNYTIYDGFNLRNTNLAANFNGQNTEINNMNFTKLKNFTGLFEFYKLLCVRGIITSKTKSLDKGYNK
Chain of Botulinum neurotoxin type A (P0DPI0 2-448 limits assumed): as above

SMILES	inhibition [1]	IC50 (Plasmodium falciparum [2])	IC90 (Plasmodium falciparum [2])	selectivity ratio [3]	Ratio (Plasmodium falciparum [4])	Ratio (Plasmodium falciparum [5])	IC50 (Plasmodium falciparum [6])	IC90 (Plasmodium falciparum [6])	IC50 (Plasmodium falciparum [7])	IC90 (Plasmodium falciparum [7])	selectivity ratio [8]	IC50 (HepG2)	half-life [9]	selectivity ratio [10]	IC50 [11]	t1/2 (Liver microsome)	Ki [11]	IC50 (PBMC)
CC(=O)O[C@H]1C[C@H]2[C@@H]([C@H](OC(C)=O)C[C@@H]3C[C@H](NS(C)(=O)=O)CC[C@@]32C)[C@@H]2CC[C@H]([C@H](C)CCCN(C)CCCNc3ccnc4cc(Cl)ccc34)[C@@]12C	55.6%	31.7 nM	55.9 nM	93	0.98	0.51	30.5 nM	54.7 nM	20.3 nM	28.6 nM	139	2830 nM	1 h	89	8210 nM	0.183 h	–	–
CC(=O)O[C@H]1C[C@H]2[C@@H]([C@H](OC(C)=O)C[C@@H]3C[C@H](N)CC[C@@]32C)[C@@H]2CC[C@H]([C@H](C)CCCN(CCCNc3ccnc4cc(Cl)ccc34)CCC[C@@H](C)[C@H]3CC[C@H]4[C@@H]5[C@H](OC(C)=O)C[C@@H]6C[C@H](N)CC[C@]6(C)[C@H]5C[C@H](OC(C)=O)[C@]34C)[C@@]12C	92.8%	245 nM	321 nM	10	1.29	0.97	218 nM	414 nM	297 nM	313 nM	7	2130 nM	–	9	630 nM	–	–	–
CC(=O)O[C@@H]1CC[C@@]2(C)[C@@H](C1)C[C@@H](OC(C)=O)[C@@H]1[C@@H]2C[C@H](OC(C)=O)[C@]2(C)[C@@H]([C@H](C)CCCN(C)CCCNc3ccnc4cc(Cl)ccc34)CC[C@@H]12	61.1%	6.91 nM	10.5 nM	134	1.61	4.52	11.8 nM	16.9 nM	22.3 nM	47.3 nM	71	1580 nM	–	229	4480 nM	–	7690 nM	–
CC(=O)O[C@H]1C[C@H]2[C@@H]([C@H](OC(C)=O)C[C@@H]3C[C@H](O)CC[C@@]32C)[C@@H]2CC[C@H]([C@H](C)CCCNCCCNc3ccnc4cc(Cl)ccc34)[C@@]12C	69.9%	9.3 nM	16.5 nM	84	1.14	1.84	12.8 nM	18.8 nM	11.9 nM	30.3 nM	90	1070 nM	1 h	115	5180 nM	0.13 h	–	–
CC(=O)O[C@H]1C[C@H]2[C@@H]([C@H](OC(C)=O)C[C@@H]3C[C@H](N(C)C)CC[C@@]32C)[C@@H]2CC[C@H]([C@H](C)CCCNCCCNc3ccnc4cc(Cl)ccc34)[C@@]12C	92.6%	101 nM	139 nM	382	0.58	1.19	36.1 nM	81.1 nM	88.7 nM	165 nM	156	13800 nM	–	137	1340 nM	–	–	7840 nM
CC(=O)N[C@@H]1CC[C@@]2(C)[C@@H](C1)C[C@@H](OC(C)=O)[C@@H]1[C@@H]2C[C@H](OC(C)=O)[C@]2(C)[C@@H]([C@H](C)CCCNCCCNc3ccnc4cc(Cl)ccc34)CC[C@@H]12	77.3%	12.8 nM	36.5 nM	55	0.98	1.09	26.4 nM	35.8 nM	28.1 nM	39.9 nM	51	1450 nM	–	114	4920 nM	–	–	–
CC(=O)O[C@H]1C[C@H]2[C@@H]([C@H](OC(C)=O)C[C@@H]3C[C@H](NS(C)(=O)=O)CC[C@@]32C)[C@@H]2CC[C@H]([C@H](C)CCCNCCNc3ccnc4cc(Cl)ccc34)[C@@]12C	74.4%	19.4 nM	53 nM	131	1.34	0.86	44.6 nM	71.1 nM	26.4 nM	45.6 nM	222	5850 nM	–	301	5090 nM	–	–	–
CC(=O)O[C@H]1C[C@H]2[C@@H]([C@H](OC(C)=O)C[C@@H]3C[C@H](N)CC[C@@]32C)[C@@H]2CC[C@H]([C@H](C)CCCNCCCNc3ccnc4cc(Cl)ccc34)[C@@]12C	84.8%	138 nM	234 nM	54	1.21	1.49	195 nM	282 nM	243 nM	347 nM	43	10400 nM	–	75	1040 nM	–	3450 nM	–
CC(=O)O[C@H]1C[C@H]2[C@@H]([C@H](OC(C)=O)C[C@@H]3C[C@H](N)CC[C@@]32C)[C@@H]2CC[C@H]([C@H](C)CCCN(C)CCCNc3ccnc4cc(Cl)ccc34)[C@@]12C	81.4%	112 nM	150 nM	45	1.02	0.85	110 nM	153 nM	100 nM	128 nM	50	4970 nM	–	44	1130 nM	–	–	–
